# Legend:
# Type in all cases: functional
# A498 = test: Cytotoxicity against human A498 cells after 48 hrs by SRB assay; settings: A498, 48 h
# Procedure, shortened: (§1)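 NCI-60 human tumour cell panel screen, second stage, run by the NCI Developmental Therapeutics Program. Compounds were tested at five concentrations (0.01, 0.1, 1, 10 and 100 μM). Percentage growth was plotted against log10 concentration for each cell line. GI50, TGI and LC50 were taken from these dose-response curves.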
# DU-145 = test: Cytotoxicity against human DU145 cells after 48 hrs by SRB assay; settings: DU-145, 48 h; procedure, shortened: as §1
# IGROV-1 = test: Cytotoxicity against human IGROV1 cells after 48 hrs by SRB assay; settings: IGROV-1, 48 h; procedure, shortened: as §1
# SF-539 = test: Cytotoxicity against human SF539 cells after 48 hrs by SRB assay; settings: SF-539, 48 h
# Procedure, shortened: (§2)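 Second-stage NCI-60 panel run by the NCI Developmental Therapeutics Program, covering nine tumour subpanels. Five concentrations were tested: 0.01, 0.1, 1, 10 and 100 μM. Percentage growth at each level was plotted against log10 drug concentration. GI50, TGI and LC50 were read from these dose-response curves. Subpanel MID values were divided into the full-panel MID to give selectivity ratios.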
# OVCAR-3 = test: Cytotoxicity against human OVCAR3 cells after 48 hrs by SRB assay; settings: OVCAR-3, 48 h; procedure, shortened: as §2
# MCF7 = test: Cytotoxicity against human MCF7 cells after 48 hrs by SRB assay; settings: MCF7, 48 h; procedure, shortened: as §1
# CAKI-1 = test: Cytotoxicity against human Caki1 cells after 48 hrs by SRB assay; settings: CAKI-1, 48 h; procedure, shortened: as §1
# HL-60(TB) = test: Cytotoxicity against human HL-60(TB) cells after 48 hrs by SRB assay; settings: HL-60, 48 h
# Procedure, shortened: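 NCI Developmental Therapeutics Program 60-cell-line screen, second stage: cells exposed to five concentrations (0.01, 0.1, 1, 10 and 100 μM). Growth is plotted against log10 concentration for each line, and GI50, TGI and LC50 are read from the dose-response curves.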
# HOP-62 = test: Cytotoxicity against human HOP62 cells after 48 hrs by SRB assay; settings: HOP-62, 48 h; procedure, shortened: as §1
# PC-3 = test: Cytotoxicity against human PC3 cells after 48 hrs by SRB assay; settings: PC-3, 48 h; procedure, shortened: as §2
# SNB-75 = test: Cytotoxicity against human SNB75 cells after 48 hrs by SRB assay; settings: SNB-75, 48 h
# Procedure, shortened: (§3)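 NCI-60 five-dose study run by NCI DTP at 0.01, 0.1, 1, 10 and 100 µM. Percentage growth at each level was plotted against log10 concentration for each line, and GI50, TGI and LC50 were read from the dose-response curves.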
# CCRF-CEM = test: Cytotoxicity against human CCRF-CEM cells after 48 hrs by SRB assay; procedure, shortened: as §1
# SK-MEL-5 = test: Cytotoxicity against human SK-MEL-5 cells after 48 hrs by SRB assay; settings: SK-MEL-5, 48 h; procedure, shortened: as §2
# NCI-H226 = test: Cytotoxicity against human NCI-H226 cells after 48 hrs by SRB assay; settings: NCI-H226, 48 h; procedure, shortened: as §2
# UO-31 = test: Cytotoxicity against human UO31 cells after 48 hrs by SRB assay; settings: UO-31, 48 h; procedure, shortened: as §3
# [1] = Cytotoxicity against human CNS cancer cells assessed as growth inhibition after 48 hrs by SRB assay; settings: Cancer cell lines
# Procedure, shortened: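 NCI-60 five-dose data (0.01–100 μM) were grouped by tumour subpanel. A subpanel mean (MID) of GI50 was computed for the CNS cancer lines. A selectivity ratio was obtained as full-panel MID divided by subpanel MID: 3–6 counts as moderate, >6 as high.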
# COLO 205 = test: Cytotoxicity against human COLO205 cells after 48 hrs by SRB assay; settings: COLO 205, 48 h; procedure, shortened: as §1
# NCI-H23 = test: Cytotoxicity against human NCI-H23 cells after 48 hrs by SRB assay; settings: NCI-H23, 48 h; procedure, shortened: as §2
# TK-10 = test: Cytotoxicity against human TK10 cells after 48 hrs by SRB assay; settings: TK-10, 48 h; procedure, shortened: as §3
# HOP-92 = test: Cytotoxicity against human HOP92 cells after 48 hrs by SRB assay; settings: HOP-92, 48 h; procedure, shortened: as §1
# SF-295 = test: Cytotoxicity against human SF295 cells after 48 hrs by SRB assay; settings: SF-295, 48 h; procedure, shortened: as §2
# UACC-257 = test: Cytotoxicity against human UACC257 cells after 48 hrs by SRB assay; settings: UACC-257, 48 h; procedure, shortened: as §3
# HCC 2998 = test: Cytotoxicity against human HCC2998 cells after 48 hrs by SRB assay; settings: HCC 2998, 48 h; procedure, shortened: as §1
# NCI-H522 = test: Cytotoxicity against human NCI-H522 cells after 48 hrs by SRB assay; settings: NCI-H522, 48 h; procedure, shortened: as §2
# MOLT-4 = test: Cytotoxicity against human MOLT4 cells after 48 hrs by SRB assay; settings: MOLT-4, 48 h; procedure, shortened: as §2
# SW-620 = test: Cytotoxicity against human SW620 cells after 48 hrs by SRB assay; settings: SW-620, 48 h; procedure, shortened: as §3
# UACC-62 = test: Cytotoxicity against human UACC62 cells after 48 hrs by SRB assay; settings: UACC-62, 48 h; procedure, shortened: as §3
compound,measurement,setting,value
O=C1c2ccccc2C(=O)c2c1cc(Sc1ccc(F)cc1F)c1nsnc21,GI50,A498,2.26 µM
same,LC50 (concentration killing 50% of cells),A498,> 100 µM
same,TGI,A498,58.5 µM
same,GI50,DU-145,6.3 µM
same,LC50,DU-145,45 µM
same,TGI,DU-145,18.7 µM
same,GI50,IGROV-1,2.93 µM
same,LC50,IGROV-1,46.6 µM
same,TGI,IGROV-1,10.2 µM
same,GI50,SF-539,2.08 µM
same,LC50,SF-539,8.63 µM
same,TGI,SF-539,4.24 µM
same,GI50,OVCAR-3,1.82 µM
same,TGI,OVCAR-3,3.44 µM
same,CC50,OVCAR-3; read-out: LC50 (the source's name),6.52 µM
same,GI50,MCF7,1.31 µM
same,LC50 (concentration killing 50% of cells),MCF7,7.39 µM
same,TGI,MCF7,3.11 µM
same,GI50,CAKI-1,2.51 µM
same,LC50 (concentration causing 50% net cell kill),CAKI-1,> 100 µM
same,TGI,CAKI-1,7.04 µM
same,GI50,HL-60(TB),2.68 µM
same,LC50,HL-60(TB),> 100 µM
same,TGI,HL-60(TB),7.7 µM
same,GI50,HOP-62,1.82 µM
same,LC50,HOP-62,6.01 µM
same,TGI,HOP-62,3.3 µM
same,GI50,PC-3,1.96 µM
same,LC50 (concentration killing 50% of cells),PC-3,85.7 µM
same,TGI,PC-3,6.41 µM
same,GI50,SNB-75,1.57 µM
same,LC50 (concentration killing 50% of cells),SNB-75,13.1 µM
same,TGI,SNB-75,4.22 µM
same,GI50,CCRF-CEM,0.7 µM
same,LC50,CCRF-CEM,57.8 µM
same,TGI,CCRF-CEM,6.35 µM
same,GI50,SK-MEL-5,1.41 µM
same,LC50,SK-MEL-5,5.72 µM
same,TGI,SK-MEL-5,2.84 µM
same,GI50,NCI-H226,3.09 µM
same,LC50 (concentration killing 50% of starting cells),NCI-H226,59.1 µM
same,TGI,NCI-H226,11.1 µM
same,GI50,UO-31,3.03 µM
same,LC50,UO-31,42.6 µM
same,TGI,UO-31,15 µM
same,GI50,[1],5.69 µM
same,GI50,COLO 205,13.7 µM
same,LC50,COLO 205,56.2 µM
same,TGI,COLO 205,27.7 µM
same,GI50,NCI-H23,1.88 µM
same,LC50,NCI-H23,43.1 µM
same,TGI,NCI-H23,6.99 µM
same,GI50,TK-10,5.07 µM
same,LC50 (concentration killing 50% of cells),TK-10,38.6 µM
same,TGI,TK-10,14.1 µM
same,GI50,HOP-92,2.03 µM
same,LC50 (concentration giving 50% net cell kill),HOP-92,16.3 µM
same,TGI,HOP-92,5.01 µM
same,GI50,SF-295,9 µM
same,LC50,SF-295,> 100 µM
same,TGI,SF-295,44.2 µM
same,GI50,UACC-257,1.59 µM
same,LC50,UACC-257,18 µM
same,TGI,UACC-257,4.64 µM
same,GI50,HCC 2998,11.3 µM
same,LC50,HCC 2998,56.4 µM
same,TGI,HCC 2998,25.3 µM
same,GI50,NCI-H522,3.76 µM
same,LC50 (concentration giving 50% net cell kill),NCI-H522,37.1 µM
same,TGI,NCI-H522,12.4 µM
same,GI50,MOLT-4,1.11 µM
same,LC50,MOLT-4,> 100 µM
same,TGI,MOLT-4,5.46 µM
same,GI50,SW-620,3.99 µM
same,LC50 (50% lethal concentration),SW-620,69.5 µM
same,TGI,SW-620,16.3 µM
same,GI50,UACC-62,1.73 µM
same,LC50,UACC-62,12.9 µM
same,TGI,UACC-62,4.37 µM
